Laboratory results reported in ChEMBL document CHEMBL1155010, “Synthesis and biological evaluation of substituted [18F]imidazo[1,2-a]pyridines and [18F]pyrazolo[1,5-a]pyrimidines for the study of the peripheral benzodiazepine receptor using positron emission tomography” (J Med Chem, 2008).

Experiments:
[1] = Lipophilicity, log p at pH 7.5; type: physicochemical; conditions: buffer
Procedure, shortened: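 RP-HPLC on a C18 column with methanol/0.1 M phosphate buffer pH 7.5 (60/40) at 1 mL/min. Samples were dissolved in methanol. log P7.5 was estimated by comparing retention time with that of reference compounds of known log P.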

[2] = Displacement of [3H]flumazenil from central benzodiazepine receptor in rat brain cortex membrane; type: cell membranes
Procedure, shortened: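 Rat brain cortex membranes (100-150 µg protein) were incubated in triplicate at 25 °C for 45 min with [3H]flumazenil (2 nM) and 7 ligand concentrations (10^-10 to 10^-5 M). Nonspecific binding was set with flumazenil 20 µM. Assays were filtered, washed with ice-cold Tris/HCl pH 7.4 and counted. Ki was derived from IC50 by Cheng-Prusoff.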

Kidney [3] = experiment: Biodistribution in Sprague-Dawley rat kidney assessed per gram of tissue at 1 MBq, iv after 0.25 hrs; type: ADME, organism-based; conditions: in vivo
Procedure, shortened: (§1)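 Male SD rats aged 8-10 weeks got 1 MBq [18F]tracer by tail vein in 0.1 mL. Groups of n = 4 were killed (CO2, then cervical fracture) at 0.25, 0.5, 1 and 4 h. Organs were weighed and gamma counted against a diluted standard of the injectate. Results are %ID per gram wet tissue, mean with standard deviation.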

Kidney [4] = experiment: Biodistribution in Sprague-Dawley rat kidney assessed per gram of tissue at 1 MBq, iv after 0.5 hrs; type: ADME, organism-based; conditions: in vivo; procedure, shortened: as §1
Kidney [5] = experiment: Biodistribution in Sprague-Dawley rat kidney assessed per gram of tissue at 1 MBq, iv after 1 hr; type: ADME, organism-based; conditions: in vivo; procedure, shortened: as §1
Kidney [6] = experiment: Biodistribution in Sprague-Dawley rat kidney assessed per gram of tissue at 1 MBq, iv after 4 hrs; type: ADME, organism-based; conditions: in vivo; procedure, shortened: as §1
Heart [7] = experiment: Biodistribution in Sprague-Dawley rat heart assessed per gram of tissue at 1 MBq, iv after 0.25 hrs; type: ADME, organism-based; conditions: in vivo; procedure, shortened: as §1
Heart [8] = experiment: Biodistribution in Sprague-Dawley rat heart assessed per gram of tissue at 1 MBq, iv after 0.5 hrs; type: ADME, organism-based; conditions: in vivo; procedure, shortened: as §1
Heart [9] = experiment: Biodistribution in Sprague-Dawley rat heart assessed per gram of tissue at 1 MBq, iv after 1 hr; type: ADME, organism-based; conditions: in vivo; procedure, shortened: as §1
Heart [10] = experiment: Biodistribution in Sprague-Dawley rat heart assessed per gram of tissue at 1 MBq, iv after 4 hrs; type: ADME, organism-based; conditions: in vivo; procedure, shortened: as §1
Lung [11] = experiment: Biodistribution in Sprague-Dawley rat lungs assessed per gram of tissue at 1 MBq, iv after 0.25 hrs; type: ADME, organism-based; conditions: in vivo; procedure, shortened: as §1
Lung [12] = experiment: Biodistribution in Sprague-Dawley rat lungs assessed per gram of tissue at 1 MBq, iv after 0.5 hrs; type: ADME, organism-based; conditions: in vivo; procedure, shortened: as §1
Lung [13] = experiment: Biodistribution in Sprague-Dawley rat lungs assessed per gram of tissue at 1 MBq, iv after 1 hr; type: ADME, organism-based; conditions: in vivo; procedure, shortened: as §1
Lung [14] = experiment: Biodistribution in Sprague-Dawley rat lungs assessed per gram of tissue at 1 MBq, iv after 4 hrs; type: ADME, organism-based; conditions: in vivo; procedure, shortened: as §1
Spleen [15] = experiment: Biodistribution in Sprague-Dawley rat spleen assessed per gram of tissue at 1 MBq, iv after 0.25 hrs; type: ADME, organism-based; conditions: in vivo; procedure, shortened: as §1
Spleen [16] = experiment: Biodistribution in Sprague-Dawley rat spleen assessed per gram of tissue at 1 MBq, iv after 0.5 hrs; type: ADME, organism-based; conditions: in vivo; procedure, shortened: as §1
Spleen [17] = experiment: Biodistribution in Sprague-Dawley rat spleen assessed per gram of tissue at 1 MBq, iv after 1 hr; type: ADME, organism-based; conditions: in vivo; procedure, shortened: as §1
Spleen [18] = experiment: Biodistribution in Sprague-Dawley rat spleen assessed per gram of tissue at 1 MBq, iv after 4 hrs; type: ADME, organism-based; conditions: in vivo; procedure, shortened: as §1
Liver [19] = experiment: Biodistribution in Sprague-Dawley rat liver assessed per gram of tissue at 1 MBq, iv after 0.25 hrs; type: ADME, organism-based; conditions: in vivo; procedure, shortened: as §1
Liver [20] = experiment: Biodistribution in Sprague-Dawley rat liver assessed per gram of tissue at 1 MBq, iv after 0.5 hrs; type: ADME, organism-based; conditions: in vivo; procedure, shortened: as §1
Liver [21] = experiment: Biodistribution in Sprague-Dawley rat liver assessed per gram of tissue at 1 MBq, iv after 1 hr; type: ADME, organism-based; conditions: in vivo; procedure, shortened: as §1
Liver [22] = experiment: Biodistribution in Sprague-Dawley rat liver assessed per gram of tissue at 1 MBq, iv after 4 hrs; type: ADME, organism-based; conditions: in vivo; procedure, shortened: as §1
Adrenal [23] = experiment: Biodistribution in Sprague-Dawley rat adrenals assessed per gram of tissue at 1 MBq, iv after 0.25 hrs; type: ADME, organism-based, Adrenal tissue; conditions: in vivo; procedure, shortened: as §1
Adrenal [24] = experiment: Biodistribution in Sprague-Dawley rat adrenals assessed per gram of tissue at 1 MBq, iv after 0.5 hrs; type: ADME, organism-based, Adrenal tissue; conditions: in vivo; procedure, shortened: as §1
Adrenal [25] = experiment: Biodistribution in Sprague-Dawley rat adrenals assessed per gram of tissue at 1 MBq, iv after 1 hr; type: ADME, organism-based, Adrenal tissue; conditions: in vivo; procedure, shortened: as §1
Adrenal [26] = experiment: Biodistribution in Sprague-Dawley rat adrenals assessed per gram of tissue at 1 MBq, iv after 4 hrs; type: ADME, organism-based, Adrenal tissue; conditions: in vivo; procedure, shortened: as §1
[27] = Biodistribution in Sprague-Dawley rat testis assessed per gram of tissue at 1 MBq, iv after 0.25 hrs; type: ADME, organism-based; conditions: in vivo; procedure, shortened: as §1
[28] = Biodistribution in Sprague-Dawley rat testis assessed per gram of tissue at 1 MBq, iv after 0.5 hrs; type: ADME, organism-based; conditions: in vivo; procedure, shortened: as §1
[29] = Biodistribution in Sprague-Dawley rat testis assessed per gram of tissue at 1 MBq, iv after 1 hr; type: ADME, organism-based; conditions: in vivo; procedure, shortened: as §1
[30] = Biodistribution in Sprague-Dawley rat testis assessed per gram of tissue at 1 MBq, iv after 4 hrs; type: ADME, organism-based; conditions: in vivo; procedure, shortened: as §1
Blood [31] = experiment: Biodistribution in Sprague-Dawley rat blood at 1 MBq, iv after 1 hr; type: ADME, organism-based; conditions: in vivo
Procedure, shortened: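 Male SD rats, 8-10 weeks old, given 1 MBq [18F]radiotracer by tail-vein injection in 0.1 mL. Groups of 4 killed (CO2, then cervical fracture) at 0.25, 0.5, 1 and 4 h post-injection. Tissues weighed and gamma-counted against a diluted standard of the injected solution. Activity expressed as %ID per gram wet tissue.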

Blood [32] = experiment: Biodistribution in Sprague-Dawley rat blood at 1 MBq, iv after 0.25 hrs; type: ADME, organism-based; conditions: in vivo; procedure, shortened: as §1
Blood [33] = experiment: Biodistribution in Sprague-Dawley rat blood at 1 MBq, iv after 4 hrs; type: ADME, organism-based; conditions: in vivo; procedure, shortened: as §1
Femur [34] = experiment: Biodistribution in Sprague-Dawley rat femur at 1 MBq, iv after 0.25 hrs; type: ADME, organism-based; conditions: in vivo; procedure, shortened: as §1
Femur [35] = experiment: Biodistribution in Sprague-Dawley rat femur at 1 MBq, iv after 4 hrs; type: ADME, organism-based; conditions: in vivo; procedure, shortened: as §1
[36] = Metabolic stability in Sprague-Dawley rat plasma assessed as drug remaining at 30 MBq after 0.25 hrs by Radio-HPLC analysis; type: ADME, cell-free; conditions: read-out: Stability
Procedure, shortened: (§2)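 Rats received 30 MBq tracer and were sampled at 0.25, 0.5, 1 and 4 h. Plasma was diluted with water containing unlabeled carrier and KF and injected directly. Frontal cortex or olfactory bulb was sonicated in acetonitrile/water 1:1 with carrier and KF, centrifuged, and the supernatant diluted. Radio-HPLC used a precolumn switched to C18 with a CH3CN/0.05 M sodium acetate pH 5.5 gradient. Result is % parent remaining.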

[37] = Metabolic stability in Sprague-Dawley rat frontal cortex assessed as drug remaining at 30 MBq after 0.25 hrs by Radio-HPLC analysis; type: ADME, tissue-based; conditions: read-out: Stability; procedure, shortened: as §2
[38] = Metabolic stability in Sprague-Dawley rat frontal cortex assessed as drug remaining at 30 MBq after 4 hrs by Radio-HPLC analysis; type: ADME, tissue-based; conditions: read-out: Stability; procedure, shortened: as §2
[39] = Ratio of drug level in olfactory bulb to blood in Sprague-Dawley rat at 1 MBq, iv; type: ADME
Procedure, shortened: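 Same rat biodistribution as above: 1 MBq iv by tail vein, n = 4 per time point, 0.25-4 h, gamma counting as %ID/g. Ratio is the olfactory bulb radioactivity concentration divided by the blood concentration at each time.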

[40] = Metabolic stability in Sprague-Dawley rat plasma assessed as drug remaining at 30 MBq after 4 hrs by Radio-HPLC analysis; type: ADME, cell-free; conditions: read-out: Stability; procedure, shortened: as §2
[41] = Metabolic stability in Sprague-Dawley rat olfactory bulb assessed as drug remaining at 30 MBq after 0.25 hrs by Radio-HPLC analysis; type: ADME, tissue-based; conditions: read-out: Stability; procedure, shortened: as §2
[42] = Metabolic stability in Sprague-Dawley rat olfactory bulb assessed as drug remaining at 30 MBq after 4 hrs by Radio-HPLC analysis; type: ADME, tissue-based; conditions: read-out: Stability; procedure, shortened: as §2

logD [1] | Ki [2] [µM] | Drug uptake (Kidney [3]) [%ID] | Drug uptake (Kidney [4]) [%ID] | Drug uptake (Kidney [5]) [%ID] | Drug uptake (Kidney [6]) [%ID] | Drug uptake (Heart [7]) [%ID] | Drug uptake (Heart [8]) [%ID] | Drug uptake (Heart [9]) [%ID] | Drug uptake (Heart [10]) [%ID] | Drug uptake (Lung [11]) [%ID] | Drug uptake (Lung [12]) [%ID] | Drug uptake (Lung [13]) [%ID] | Drug uptake (Lung [14]) [%ID] | Drug uptake (Spleen [15]) [%ID] | Drug uptake (Spleen [16]) [%ID] | Drug uptake (Spleen [17]) [%ID] | Drug uptake (Spleen [18]) [%ID] | Drug uptake (Liver [19]) [%ID] | Drug uptake (Liver [20]) [%ID] | SMILES | also measured
3.2 | > 5 | – | – | – | – | – | – | – | – | – | – | – | – | – | – | – | – | – | – | CCN(CC)C(=O)Cc1c(-c2ccc(OCCCF)cc2)nn2c(C)cc(C)nc12 | –
– | – | 5.5 | 4.9 | 4.7 | 3.2 | 9 | 9 | 8.7 | 5.8 | 20 | 12.4 | 7.1 | 3.3 | 5.5 | 5.5 | 5.1 | 3.6 | 1.08 | 0.98 | CCN(CC)C(=O)Cc1c(-c2ccc(OCCC[18F])cc2)nn2c(C)cc(C)nc12 | Drug uptake (Liver [21]): 0.69 %ID; Drug uptake (Liver [22]): 0.38 %ID; Drug uptake (Adrenal [23]): 8 %ID; Drug uptake (Adrenal [24]): 7.9 %ID; Drug uptake (Adrenal [25]): 11 %ID; Drug uptake (Adrenal [26]): 12.2 %ID; Drug uptake [27]: 0.27 %ID; Drug uptake [28]: 0.28 %ID; Drug uptake [29]: 0.32 %ID; Drug uptake [30]: 0.43 %ID; Drug uptake (Blood [31]): 0.1 % ID/g; Drug uptake (Blood [32]): 0.3 % ID/g; Drug uptake (Blood [33]): 0.1 % ID/g; Drug uptake (Femur [34]): 0.6 % ID/g; Drug uptake (Femur [35]): 2.2 % ID/g; remaining at 0.25 h [36]: 10%; remaining at 0.25 h [37]: 55%; remaining at 4 h [38]: 30%
– | – | 3.8 | 3.6 | 3.5 | 2.4 | 5.8 | 5.6 | 6.4 | 4.3 | 14.6 | 8.8 | 5.7 | 2.8 | 4.6 | 4.7 | 4.5 | 3.9 | 0.63 | 0.54 | CCN(CC)C(=O)Cc1c(-c2ccc(OCC[18F])cc2)nn2c(C)cc(C)nc12 [DPA-714 F-18] | Drug uptake (Liver [21]): 0.4 %ID; Drug uptake (Liver [22]): 0.29 %ID; Drug uptake (Adrenal [23]): 5.6 %ID; Drug uptake (Adrenal [24]): 6.6 %ID; Drug uptake (Adrenal [25]): 7.8 %ID; Drug uptake (Adrenal [26]): 9.7 %ID; Drug uptake [27]: 0.18 %ID; Drug uptake [28]: 0.21 %ID; Drug uptake [29]: 0.27 %ID; Drug uptake [30]: 0.35 %ID; Drug uptake (Blood [31]): 0.1 % ID/g; Kp [39]: 2; Drug uptake (Femur [34]): 0.4 % ID/g; Drug uptake (Femur [35]): 0.7 % ID/g; remaining at 4 h [40]: < 1%; remaining at 0.25 h [37]: 55%; remaining at 4 h [38]: 10%; remaining at 0.25 h [41]: 80%; remaining at 4 h [42]: 40%
2.5 | > 5 | – | – | – | – | – | – | – | – | – | – | – | – | – | – | – | – | – | – | CCN(CC)C(=O)Cc1c(-c2ccc(OCCF)cc2)nn2c(C)cc(C)nc12 [DPA-714] | –
